Calls of active or inactive are those of the source.
What was measured:
[1] = molecular target: T1, Adenosine receptor A1 (Homo sapiens) (UniProt P30542); assay: Displacement of [3H]N6-R-phenylisopropyladenosine from human adenosine A1 receptor expressed in CHO cell membranes at 10 uM incubated for 60 mins by liquid scintillation counting analysis
T1 sequence (whole entry): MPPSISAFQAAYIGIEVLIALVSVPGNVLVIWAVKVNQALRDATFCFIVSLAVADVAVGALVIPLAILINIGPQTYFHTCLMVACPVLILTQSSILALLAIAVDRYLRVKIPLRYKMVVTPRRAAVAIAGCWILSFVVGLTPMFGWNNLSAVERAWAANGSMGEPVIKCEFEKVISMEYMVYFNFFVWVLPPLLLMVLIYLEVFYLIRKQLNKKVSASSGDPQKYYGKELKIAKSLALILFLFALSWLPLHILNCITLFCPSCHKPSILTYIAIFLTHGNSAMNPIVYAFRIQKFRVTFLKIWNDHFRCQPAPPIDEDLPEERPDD

[2] = molecular target: Adenosine receptor A2a (Homo sapiens) (UniProt P29274); assay: Displacement of [3H]2-[p-(2-carboxyethyl)phenyl-ethylamino]-5'-N-ethylcarboxamido-adenosine from human adenosine A2A receptor expressed in HEK293 cell membranes at 10 uM incubated for 60 mins by liquid scintillation counting analysis
Chain of Adenosine receptor A2a (Homo sapiens) (P29274 whole entry): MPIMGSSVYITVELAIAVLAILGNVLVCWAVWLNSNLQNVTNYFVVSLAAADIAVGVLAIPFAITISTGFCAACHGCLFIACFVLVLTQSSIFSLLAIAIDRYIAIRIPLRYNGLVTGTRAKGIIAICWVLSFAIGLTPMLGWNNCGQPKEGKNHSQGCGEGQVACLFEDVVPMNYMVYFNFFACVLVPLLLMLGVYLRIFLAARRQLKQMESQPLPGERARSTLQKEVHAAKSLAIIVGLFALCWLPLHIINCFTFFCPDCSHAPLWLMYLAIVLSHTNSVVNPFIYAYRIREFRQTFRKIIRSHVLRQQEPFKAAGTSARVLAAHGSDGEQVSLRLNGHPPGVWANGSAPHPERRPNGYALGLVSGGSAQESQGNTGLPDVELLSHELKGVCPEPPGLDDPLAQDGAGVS

[3] = test system: Mus musculus; assay: Antineuropathic pain activity in mouse chronic constriction injury model assessed as protection against mechanoallodynia at 3 micromol/kg administered as oral gavage on day 7; format: functional, organism-based
Procedure, shortened: (§1)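 Mice underwent sciatic nerve ligation (Bennett method). On day 7, at peak pain, they were dosed by oral gavage at 3 µmol/kg, n=3. Vehicle was 10% DMSO in 0.5% methylcellulose, diluted from a 5 mM DMSO stock. Ipsilateral hind paw withdrawal threshold (g) was followed over time. Experimenters were blinded.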

[4] = molecular target: T2, Adenosine receptor A3 (Homo sapiens, UniProt P0DMS8); assay: Displacement of [125I]N6-(4-amino-3-iodobenzyl)adenosine-5'-N-methyl-uronamide from human adenosine A3 receptor expressed in CHO cell membranes incubated for 60 mins by liquid scintillation counting analysis
T2 sequence (P0DMS8 whole entry): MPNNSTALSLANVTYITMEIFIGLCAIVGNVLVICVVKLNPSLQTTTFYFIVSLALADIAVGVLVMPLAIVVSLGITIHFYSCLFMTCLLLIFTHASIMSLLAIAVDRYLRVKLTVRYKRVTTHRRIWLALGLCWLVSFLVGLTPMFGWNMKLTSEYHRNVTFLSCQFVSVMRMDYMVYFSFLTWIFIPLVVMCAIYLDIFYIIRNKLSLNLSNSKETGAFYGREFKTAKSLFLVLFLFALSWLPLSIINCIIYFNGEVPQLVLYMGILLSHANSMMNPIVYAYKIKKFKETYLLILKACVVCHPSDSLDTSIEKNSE

[5] = molecular target: T3, Adenosine receptor A3 (Mus musculus, UniProt Q61618); assay: Displacement of [125I]N6-(4-amino-3-iodobenzyl)adenosine-5'-Nmethyluronamide from mouse adenosine A3 receptor expressed in HEK293 cell membranes incubated for 60 mins by liquid scintillation counting analysis
T3 sequence (Q61618 whole entry): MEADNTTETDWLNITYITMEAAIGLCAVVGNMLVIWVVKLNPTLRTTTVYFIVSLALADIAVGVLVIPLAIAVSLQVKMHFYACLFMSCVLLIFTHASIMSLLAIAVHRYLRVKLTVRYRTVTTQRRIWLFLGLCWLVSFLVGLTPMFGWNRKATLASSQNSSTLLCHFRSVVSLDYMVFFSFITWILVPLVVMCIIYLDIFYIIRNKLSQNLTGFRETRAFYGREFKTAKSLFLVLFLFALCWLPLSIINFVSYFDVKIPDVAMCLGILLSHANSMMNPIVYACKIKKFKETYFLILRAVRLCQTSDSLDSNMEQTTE

[6] = molecular target: T2, Adenosine receptor A3; assay: Agonist activity at recombinant human adenosine A3 receptor expressed in CHO cells assessed as inhibition of forskolin-stimulated cAMP accumulation preincubated for 30 mins followed by forsolkin addition measured after 15 mins by immunoassay; format: cell-based
[7] = test system: Mus musculus; assay: Antineuropathic pain activity in mouse chronic constriction injury model assessed as time duration showing protection against mechanoallodynia at 3 micromol/kg administered as oral gavage on day 7; format: functional; procedure, shortened: as §1
[8] = molecular target: T4, Adenosine receptor A1 (Homo sapiens, UniProt P30542); assay: Displacement of [3H]N6-R-phenylisopropyladenosine from human adenosine A1 receptor expressed in CHO cell membranes incubated for 60 mins by liquid scintillation counting analysis
T4 sequence (P30542 whole entry): T1 sequence (whole entry)

[9] = molecular target: T3, Adenosine receptor A3; assay: Agonist activity at mouse adenosine A3 receptor expressed in HEK293 cell membranes assessed as inhibition of forskolin-stimulated cAMP accumulation preincubated for 30 mins followed by forsolkin addition measured after 15 mins by immunoassay; format: functional, cell-based
[10] = molecular target: Delta-type opioid receptor (Homo sapiens, UniProt P41143)
Chain of Delta-type opioid receptor (P41143 whole entry): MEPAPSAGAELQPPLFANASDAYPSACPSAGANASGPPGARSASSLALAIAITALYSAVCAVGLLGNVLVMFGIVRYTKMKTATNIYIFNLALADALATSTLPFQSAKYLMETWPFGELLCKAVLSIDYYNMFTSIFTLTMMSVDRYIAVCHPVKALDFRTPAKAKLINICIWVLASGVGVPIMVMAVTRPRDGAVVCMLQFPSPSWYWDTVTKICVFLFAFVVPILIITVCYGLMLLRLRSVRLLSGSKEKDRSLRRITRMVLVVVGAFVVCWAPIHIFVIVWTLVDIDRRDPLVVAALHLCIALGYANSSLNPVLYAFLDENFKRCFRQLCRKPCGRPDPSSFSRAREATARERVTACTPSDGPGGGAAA

[11] = molecular target: Sodium-dependent dopamine transporter (Homo sapiens) (UniProt Q01959); assay: Increase in [3H]methyl (1R,2S,3S)-3-(4-fluorophenyl)-8-methyl-8-azabicyclo[3.2.1]octane-2-carboxylate binding to recombinant human DAT expressed in HEK293 cells at 10 uM by PDSP assay; format: cell-based
Chain of Sodium-dependent dopamine transporter (Homo sapiens) (Q01959 whole entry): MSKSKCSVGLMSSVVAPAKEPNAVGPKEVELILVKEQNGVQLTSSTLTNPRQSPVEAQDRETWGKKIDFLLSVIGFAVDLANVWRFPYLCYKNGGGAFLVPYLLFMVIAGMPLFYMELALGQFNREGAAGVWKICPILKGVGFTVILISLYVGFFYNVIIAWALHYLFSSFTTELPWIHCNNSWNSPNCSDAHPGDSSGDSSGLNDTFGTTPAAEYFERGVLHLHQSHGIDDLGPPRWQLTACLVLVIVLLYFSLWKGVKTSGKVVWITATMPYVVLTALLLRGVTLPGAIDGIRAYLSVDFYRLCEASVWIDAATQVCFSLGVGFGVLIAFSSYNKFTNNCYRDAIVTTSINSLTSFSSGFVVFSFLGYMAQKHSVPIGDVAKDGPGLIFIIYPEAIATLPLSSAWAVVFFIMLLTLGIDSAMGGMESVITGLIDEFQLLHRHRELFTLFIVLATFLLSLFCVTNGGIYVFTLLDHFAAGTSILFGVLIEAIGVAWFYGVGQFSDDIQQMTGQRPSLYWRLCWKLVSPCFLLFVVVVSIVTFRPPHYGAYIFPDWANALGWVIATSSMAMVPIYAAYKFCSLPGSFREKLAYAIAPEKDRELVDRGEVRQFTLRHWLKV

[12] = test system: Mus musculus; assay: Antineuropathic pain activity in mouse chronic constriction injury model assessed as protection against mechanoallodynia at 3 micromol/kg administered as oral gavage on day 7 measured at 1 hr; format: functional; procedure, shortened: as §1
[13] = test system: Mus musculus; assay: Antineuropathic pain activity in mouse chronic constriction injury model assessed as protection against mechanoallodynia at 3 micromol/kg administered as oral gavage on day 7 measured at 3 hrs; format: functional; procedure, shortened: as §1

Compound | inhibition [1] | inhibition [2] | Ki [4] | other results
CNC(=O)[C@@]12C[C@@H]1[C@@H](n1cnc3c(C)nc(C#Cc4ccc(C(C)(C)C)cc4)nc31)[C@H](O)[C@@H]2O | 16% | 15% | – | –
CNC(=O)[C@@]12C[C@@H]1[C@@H](n1cnc3c(NC)nc(C#Cc4ccccc4)nc31)[C@H](O)[C@@H]2O | – | – | – | Activity [3]: Active
CNC(=O)[C@@]12C[C@@H]1[C@@H](n1cnc3c(/C=C(\O)c4ccccc4)nc(Cl)nc31)[C@H](O)[C@@H]2O | 30% | 24% | 1140 nM | –
CNC(=O)[C@@]12C[C@@H]1[C@@H](n1cnc3cnc(C#Cc4ccc(Cl)s4)nc31)[C@H](O)[C@@H]2O | < 10% | 18% | 60 nM | Ki [5]: 396 nM; EC50 [6]: 26.9 nM; Time [7]: 5 h
CNC(=O)[C@@]12C[C@@H]1[C@@H](n1cnc3c(/C=C(\O)c4ccccc4Cl)nc(C#Cc4ccccc4Cl)nc31)[C@H](O)[C@@H]2O | 28% | 21% | 515 nM | –
CNC(=O)[C@@]12C[C@@H]1[C@@H](n1cnc3c(OC)nc(C#Cc4ccc(Cl)s4)nc31)[C@H](O)[C@@H]2O | – | 27% | – | Ki [8]: 796 nM
CNC(=O)[C@@]12C[C@@H]1[C@@H](n1cnc3c(/C=C(\O)c4ccccc4)nc(C#Cc4ccccc4)nc31)[C@H](O)[C@@H]2O | 16% | 16% | 78.5 nM | Ki [5]: 136 nM; EC50 [9]: 4.86 nM; Activity [3]: Active
CNC(=O)[C@@]12C[C@@H]1[C@@H](n1cnc3cnc(C#Cc4ccc(F)c(F)c4)nc31)[C@H](O)[C@@H]2O | 17% | 12% | 124 nM | –
CNC(=O)[C@@]12C[C@@H]1[C@@H](n1cnc3c(C)nc(C#Cc4ccc(Cl)s4)nc31)[C@H](O)[C@@H]2O | < 10% | 12% | 42.2 nM | Ki [5]: 722 nM; EC50 [6]: 12.5 nM; Activity [3]: Active; Ki [10]: 5800 nM
CNC(=O)[C@@]12C[C@@H]1[C@@H](n1cnc3c(C)nc(C#Cc4ccccc4)nc31)[C@H](O)[C@@H]2O | 15% | 34% | – | Activity [3]: Active; Activity [11]: 200%
CNC(=O)[C@@]12C[C@@H]1[C@@H](n1cnc3cnc(NC)nc31)[C@H](O)[C@@H]2O | 17% | < 10% | 604 nM | –
CNC(=O)[C@@]12C[C@@H]1[C@@H](n1cnc3c(NCc4cccc(Cl)c4)nc(C#Cc4ccc(F)c(F)c4)nc31)[C@H](O)[C@@H]2O | – | – | – | Activity [12]: 100%; Activity [13]: 23.7%
CNC(=O)[C@@]12C[C@@H]1[C@@H](n1cnc3c(/C=C(\O)c4ccc(C(C)(C)C)cc4)nc(C#Cc4ccc(C(C)(C)C)cc4)nc31)[C@H](O)[C@@H]2O | 24% | 19% | 94.3 nM | –
CNC(=O)[C@@]12C[C@@H]1[C@@H](n1cnc3c(C)nc(C#Cc4ccc(F)c(F)c4)nc31)[C@H](O)[C@@H]2O | – | 14% | 98.5 nM | Ki [8]: 5430 nM
CNC(=O)[C@@]12C[C@@H]1[C@@H](n1cnc3c(C)nc(C#Cc4cnccn4)nc31)[C@H](O)[C@@H]2O | 15% | 17% | – | –
CNC(=O)[C@@]12C[C@@H]1[C@@H](n1cnc3cnc(/C=C(\O)c4cnccn4)nc31)[C@H](O)[C@@H]2O | 14% | 20% | 1480 nM | –

From ChEMBL document CHEMBL3797168 (J Med Chem, 2016)
